{"data": "Assay results collected from several papers", "target": "Serine/threonine-protein kinase WNK4 (WNK4, Homo sapiens, UniProt Q96J92)", "note": "Protocols differ between the studies behind these lines."}
{"Structure (SMILES)": "C[C@@H](c1ccc(-n2cnc3c(N)ncnc32)cc1)N1CCc2nn(C)c(Cc3ccccc3)c2C1=O", "read-out": "binding", "technique": "competition with immobilised ligand", "tested at": "0.1 µM", "remaining binding [%]": 75}
{"Structure (SMILES)": "C[C@H]1CCN(c2nccc(-c3cnn4ncccc34)n2)C1", "read-out": "binding", "tested at": "1 µM", "remaining binding [%]": 79}
{"Structure (SMILES)": "CC1=C(C#N)[C@@H](c2ccc3[nH]nc(C)c3c2)C(C#N)=C(c2ccc(Cl)cc2)N1", "read-out": "cell-free assay", "technique": "competition with immobilised ligand", "tested at": "1 µM", "remaining binding [%]": 100}
{"Structure (SMILES)": "N[C@H]1CCN(c2nccc(-c3cnn4ncccc34)n2)C1", "read-out": "binding", "tested at": "1 µM", "remaining binding [%]": 84}
{"Structure (SMILES)": "CC(=O)c1c(NS(C)(=O)=O)c2cc(-c3ccc(Cl)cc3)c(-c3ccc(Cl)cc3Cl)nc2n(C)c1=O", "read-out": "cell-free assay", "technique": "competition with immobilised ligand", "tested at": "1 µM", "remaining binding [%]": 96}
{"Structure (SMILES)": "COc1ccnn2ncc(-c3ccnc(N(C)C)n3)c12", "read-out": "binding", "tested at": "1 µM", "remaining binding [%]": 100}
{"Structure (SMILES)": "O=C(c1ccc(Nc2ncc(Cl)c(-c3ccc(Cl)s3)n2)cc1)N1CCC(N2CCCC2)CC1", "read-out": "binding", "technique": "competition with immobilised ligand", "tested at": "1 µM", "remaining binding [%]": 100}
{"Structure (SMILES)": "C=CC(=O)N1CCC(C(=O)NCC(=O)N2CCN(c3nc(-c4cnc(N)nc4C(F)F)nc(N4CCOCC4)n3)CC2)CC1", "read-out": "binding", "technique": "competition with immobilised ligand", "tested at": "1 µM", "remaining binding [%]": 92}
{"Structure (SMILES)": "CN(C)CC#Cc1ccc(OCCCc2sc(N3CCc4cccc(C(=O)Nc5nc6ccccc6s5)c4C3)nc2C(=O)O)c(F)c1", "read-out": "cell-free assay", "technique": "competition with immobilised ligand", "tested at": "1 µM", "remaining binding [%]": 81}
{"Structure (SMILES)": "O=C(c1ccc(Nc2nccc(-c3cc4ccccc4s3)n2)cc1)N1CCC(N2CCCC2)CC1", "read-out": "binding", "technique": "competition with immobilised ligand", "tested at": "1 µM", "remaining binding [%]": 92}
{"Structure (SMILES)": "NS(=O)(=O)c1cc(NC(=O)C2(c3ccccc3Cl)CC2)ccc1Oc1cccc(Cl)c1", "read-out": "cell-free assay", "technique": "competition with immobilised ligand", "tested at": "1 µM", "remaining binding [%]": 81}
{"Structure (SMILES)": "c1cnn2ncc(-c3ccnc(N4CCC45COC5)n3)c2c1", "read-out": "binding", "tested at": "1 µM", "remaining binding [%]": 64}
{"Structure (SMILES)": "CNC(=O)[C@@H]1CC[C@@H](n2c(-c3ccc4cnccc4c3)nc3ccc(C(=O)NCc4cccc(C(N)=O)c4)cc32)C1", "read-out": "binding", "technique": "competition with immobilised ligand", "tested at": "1 µM", "remaining binding [%]": 100}
{"Structure (SMILES)": "CC1CCCN1c1nccc(-c2cnn3ncccc23)n1 (stereo not drawn)", "read-out": "binding", "tested at": "1 µM", "remaining binding [%]": 100}
{"Structure (SMILES)": "Nc1ncc2c(n1)-c1c([nH]c3ccc(C#CC4CC4)cc13)CCCC2", "read-out": "binding", "technique": "competition with immobilised ligand", "tested at": "1 µM", "remaining binding [%]": 79}
{"Structure (SMILES)": "O=C(NCCCN1CCOCC1)c1ccc(Nc2ncc(Cl)c(-c3ccc(Cl)s3)n2)cc1", "read-out": "binding", "technique": "competition with immobilised ligand", "tested at": "1 µM", "remaining binding [%]": 99}
{"Structure (SMILES)": "O=C(NCC1CCOCC1)c1n[nH]cc1NC(=O)c1c(F)cccc1F", "read-out": "binding", "technique": "competition with immobilised ligand", "tested at": "1 µM", "remaining binding [%]": 86}
{"Structure (SMILES)": "CSc1cccnc1N1CCN(Cc2nc3ccccc3[nH]2)CC1", "read-out": "cell-free assay", "technique": "competition with immobilised ligand", "tested at": "1 µM", "remaining binding [%]": 91}
{"Structure (SMILES)": "CN(CCCC(F)(F)F)c1nccc(-c2cnn3ncccc23)n1", "read-out": "binding", "tested at": "1 µM", "remaining binding [%]": 91}
{"Structure (SMILES)": "Cc1nc(Cc2cccc(C(F)(F)F)c2)sc1-c1ccc(C(N)=O)nc1", "read-out": "cell-free assay", "technique": "competition with immobilised ligand", "tested at": "1 µM", "remaining binding [%]": 100}
{"Structure (SMILES)": "c1cncc(-c2cccc(Nc3nccc(NC4CCCCC4)n3)c2)c1", "read-out": "binding", "technique": "competition with immobilised ligand", "tested at": "10 µM", "remaining binding [%]": 100}
